{
  "source": "ChEMBL document CHEMBL3808283",
  "about": "“Biological Characterization and in Vivo Assessment of the Activity of a New Synthetic Macrocyclic Antifungal Compound” (J Med Chem, 2016)",
  "key": {"[1]": {"test_system": "Candida albicans", "experiment": "Antifungal activity against azole-susceptible Candida albicans isolate DSY294 in immunocompetent Balb/c mouse candidiasis model assessed as reduction in CFU count in kidney at 40 mg/kg/day, ip regime measured on day 7 post infection", "format": "functional, organism-based", "method_in_brief": "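Immunocompetent BALB/c mice, groups of 10, were injected in the lateral tail vein with 7 × 10^4 CFU of C. albicans in 200 µL saline. Drug was given ip daily at 40 mg/kg/day in DMSO/PEG 400 2:1 (0.1 mg/mL, 100 µL). Kidneys were taken on day 7, homogenized and plated on YPD agar for 2 days at 30 °C. Read-out was CFU/g; Wilcoxon rank-sum test, P<0.05.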"}, "[2]": {"test_system": "Candida albicans", "experiment": "Antifungal activity against azole-susceptible Candida albicans isolate DSY294 in immunocompetent Balb/c mouse candidiasis model assessed as reduction in CFU count in spleen at 40 mg/kg/day, ip regime measured on day 7 post infection", "format": "functional, organism-based", "method_in_brief": "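Immunocompetent BALB/c mice, 10 per strain group, injected in the lateral tail vein with 7 × 10^4 CFU of C. albicans in 200 µL sterile saline. Compound given ip daily, 100 µL of 0.1 mg/mL in DMSO/PEG 400 2:1; fluconazole control ip at 8 mg/kg/day. On day 7, spleen and kidneys were excised, weighed and homogenized in saline, then plated on YPD agar for 2 days at 30 °C. Read-out CFU/g; Wilcoxon rank-sum test, P<0.05.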"}, "[3]": {"test_system": "Candida albicans", "experiment": "Antifungal activity against Candida albicans isolate DSY654 harboring CDR1/2 deletion mutant at 10 uM by serial dilution assay", "format": "functional, organism-based", "method_in_brief": "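Spot dilution assay: C. albicans cells 10-fold serially diluted from 2 × 10^7 cells/mL, with 5 µL of each dilution spotted onto YEPD agar plates containing the drug.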"}, "[4]": {"test_system": "Candida albicans", "experiment": "Antifungal activity against wild type Candida albicans CAF2-1 at 10 uM by serial dilution assay", "format": "functional, organism-based"}, "[5]": {"test_system": "Candida parapsilosis", "experiment": "Ratio of MIC at 24 hrs to MIC at 48 hrs for Candida parapsilosis ATCC 34136", "format": "functional", "method_in_brief": "(§1)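 MICs by EUCAST broth microdilution, with the update for non-fermenting yeasts, incubated at 37 °C. Read at 24, 48 and 72 h as the lowest concentration preventing visible growth.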"}, "[6]": {"test_system": "Candida parapsilosis", "experiment": "Ratio of MIC at 24 hrs to MIC at 48 hrs for Candida parapsilosis 81E", "format": "functional", "method_in_brief": "as §1"}, "[7]": {"test_system": "Candida albicans", "experiment": "Antifungal activity against Candida albicans 4T up to 96 hrs by broth dilution assay", "format": "functional, organism-based"}, "[8]": {"test_system": "Candida albicans", "experiment": "Upregulation of CDR2 gene expression in Candida albicans SC5314 at 3 uM after 15 mins by microarray method relative to control", "format": "functional", "method_in_brief": "(§2)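 Log-phase C. albicans SC5314 in liquid YEPD exposed to 3 µM final for 15 or 45 min; untreated controls taken at the same time points. Three biological replicates. RNA extracted by glass-bead/phenol-chloroform method and integrity checked. One-color Cy3-labeled cRNA (600 ng) hybridized 17 h at 65 °C to 8 × 15K arrays. Expression expressed as fold change versus control.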"}, "[9]": {"test_system": "Candida albicans", "experiment": "Upregulation of orf19.4531 gene expression in Candida albicans SC5314 at 3 uM after 15 mins by microarray method relative to control", "format": "functional", "method_in_brief": "(§3)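 Log-phase cultures in liquid YEPD were exposed to 3 µM compound (final) for 15 or 45 min, with untreated controls sampled at the same times, in three biological replicates. Total RNA was extracted by glass-bead/phenol-chloroform disruption and integrity-checked. One-color Cy3-labelled cRNA (600 ng) was hybridized for 17 h at 65 °C to 8 × 15K arrays, and fold change was taken versus control.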"}, "[10]": {"test_system": "Candida albicans", "experiment": "Upregulation of orf19.3378 gene expression in Candida albicans SC5314 at 3 uM after 15 mins by microarray method relative to control", "format": "functional", "method_in_brief": "as §3"}, "[11]": {"test_system": "Candida albicans", "experiment": "Upregulation of PDR16 gene expression in Candida albicans SC5314 at 3 uM after 15 mins by microarray method relative to control", "format": "functional", "method_in_brief": "as §2"}, "[12]": {"test_system": "Candida albicans", "experiment": "Upregulation of RTA2 gene expression in Candida albicans SC5314 at 3 uM after 15 mins by microarray method relative to control", "format": "functional", "method_in_brief": "as §2"}, "[13]": {"test_system": "Candida albicans", "experiment": "Upregulation of FCR1 gene expression in Candida albicans SC5314 at 3 uM after 15 mins by microarray method relative to control", "format": "functional", "method_in_brief": "as §2"}, "[14]": {"test_system": "Candida albicans", "experiment": "Upregulation of TAC1 gene expression in Candida albicans SC5314 at 3 uM after 15 mins by microarray method relative to control", "format": "functional", "method_in_brief": "as §2"}, "[15]": {"test_system": "Candida albicans", "experiment": "Upregulation of CRZ2 gene expression in Candida albicans SC5314 at 3 uM after 15 mins by microarray method relative to control", "format": "functional", "method_in_brief": "as §2"}, "[16]": {"test_system": "Candida albicans", "experiment": "Upregulation of IFU5 gene expression in Candida albicans SC5314 at 3 uM after 15 mins by microarray method relative to control", "format": "functional", "method_in_brief": "as §2"}, "[17]": {"test_system": "Candida albicans", "experiment": "Upregulation of CDR2 gene expression in Candida albicans SC5314 at 3 uM after 45 mins by microarray method relative to control", "format": "functional", "method_in_brief": "as §2"}, "[18]": {"test_system": "Candida albicans", "experiment": "Upregulation of orf19.2726 gene expression in Candida albicans SC5314 at 3 uM after 45 mins by microarray method relative to control", "format": "functional", "method_in_brief": "as §3"}, "[19]": {"test_system": "Candida albicans", "experiment": "Upregulation of RTA2 gene expression in Candida albicans SC5314 at 3 uM after 45 mins by microarray method relative to control", "format": "functional", "method_in_brief": "as §2"}, "[20]": {"test_system": "Candida albicans", "experiment": "Upregulation of ERG2 gene expression in Candida albicans SC5314 at 3 uM after 45 mins by microarray method relative to control", "format": "functional", "method_in_brief": "as §2"}, "[21]": {"test_system": "Candida albicans", "experiment": "Upregulation of CRZ2 gene expression in Candida albicans SC5314 at 3 uM after 45 mins by microarray method relative to control", "format": "functional", "method_in_brief": "as §2"}, "[22]": {"test_system": "Candida albicans", "experiment": "Antifungal activity against Candida albicans ATCC 60193 measured at 72 hrs by broth dilution assay", "format": "functional", "conditions": "ATCC 60193, 72 h", "method_in_brief": "(§4)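 EUCAST broth microdilution, including the update for non-fermenting yeasts (Cryptococcus, Geotrichum), on clinical and reference yeast isolates. Incubated at 37 °C and read at 24, 48 and 72 h. MIC taken as the lowest concentration with no visible growth. For Cryptococcus and Geotrichum, MICs were read only once growth was visible in the control row.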"}, "[23]": {"test_system": "Pichia kudriavzevii", "experiment": "Antifungal activity against Candida krusei ATCC 14243 measured at 24 hrs by broth dilution assay", "format": "functional", "conditions": "ATCC 14243, 24 h", "method_in_brief": "as §4"}, "[24]": {"test_system": "Pichia kudriavzevii", "experiment": "Antifungal activity against Candida krusei 193T measured at 24 hrs by broth dilution assay", "format": "functional", "method_in_brief": "as §4"}, "[25]": {"test_system": "Pichia kudriavzevii", "experiment": "Antifungal activity against Candida krusei 193T measured at 48 hrs by broth dilution assay", "format": "functional", "method_in_brief": "as §4"}, "[26]": {"test_system": "Candida parapsilosis", "experiment": "Antifungal activity against Candida parapsilosis ATCC 34136 measured at 48 hrs by broth dilution assay", "format": "functional", "conditions": "Lodderomyces parapsilosis, ATCC 34136, 48 h", "method_in_brief": "as §4"}, "[27]": {"test_system": "Candida parapsilosis", "experiment": "Antifungal activity against Candida parapsilosis 64E measured at 48 hrs by broth dilution assay", "format": "functional", "conditions": "Lodderomyces parapsilosis", "method_in_brief": "as §4"}, "[28]": {"test_system": "Candida parapsilosis", "experiment": "Antifungal activity against Candida parapsilosis 81E measured at 48 hrs by broth dilution assay", "format": "functional", "conditions": "Lodderomyces parapsilosis", "method_in_brief": "as §4"}, "[29]": {"test_system": "Candida tropicalis", "experiment": "Antifungal activity against Candida tropicalis 86E measured at 72 hrs by broth dilution assay", "format": "functional", "method_in_brief": "as §4"}, "[30]": {"experiment": "Antifungal activity against Geotrichum silvicola measured at 48 hrs by broth dilution assay", "format": "functional", "method_in_brief": "as §4"}},
  "note": "Activity calls are given as the source filed them. The rule behind the calls is not given here.",
  "data": [
    {"smiles": "C/C=C/CNC(=N)NCCCCCCCCN1CCCCCCCCNC(=N)NC1=O", "values": [
      {"measurement": "Activity", "setting": "[1]", "result": "Active"},
      {"measurement": "Activity", "setting": "[2]", "result": "Active"},
      {"measurement": "Activity", "setting": "[3]", "result": "inactive"},
      {"measurement": "Activity", "setting": "[4]", "result": "Active"},
      {"measurement": "Ratio", "setting": "[5]", "result": 8},
      {"measurement": "Ratio", "setting": "[6]", "result": 2},
      {"measurement": "Activity", "setting": "[7]", "result": "Active"},
      {"measurement": "fold change (FC)", "setting": "[8]", "result": 71.84},
      {"measurement": "fold change (FC)", "setting": "[9]", "result": 17.22},
      {"measurement": "fold change (FC)", "setting": "[10]", "result": 5.32},
      {"measurement": "fold change (FC)", "setting": "[11]", "result": 4.43},
      {"measurement": "fold change (FC)", "setting": "[12]", "result": 3.07},
      {"measurement": "fold change (FC)", "setting": "[13]", "result": 2.86},
      {"measurement": "fold change (FC)", "setting": "[14]", "result": 2.79},
      {"measurement": "fold change (FC)", "setting": "[15]", "result": 2.28},
      {"measurement": "fold change (FC)", "setting": "[16]", "result": 1.63},
      {"measurement": "fold change (FC)", "setting": "[17]", "result": 134.38},
      {"measurement": "fold change (FC)", "setting": "[18]", "result": 6.56},
      {"measurement": "fold change (FC)", "setting": "[19]", "result": 2.93},
      {"measurement": "fold change (FC)", "setting": "[20]", "result": 2.83},
      {"measurement": "fold change (FC)", "setting": "[21]", "result": 2.66},
      {"measurement": "MIC", "setting": "[22]", "result": 5, "unit": "µM"},
      {"measurement": "MIC", "setting": "[23]", "result": 10, "unit": "µM"},
      {"measurement": "MIC", "setting": "[24]", "result": 10, "unit": "µM"},
      {"measurement": "MIC", "setting": "[25]", "result": 80, "unit": "µM"},
      {"measurement": "MIC", "setting": "[26]", "result": 80, "unit": "µM"},
      {"measurement": "MIC", "setting": "[27]", "result": 40, "unit": "µM"},
      {"measurement": "MIC", "setting": "[28]", "result": 40, "unit": "µM"},
      {"measurement": "MIC", "setting": "[29]", "result": 5, "unit": "µM"},
      {"measurement": "MIC", "setting": "[30]", "result": 10, "unit": "µM"}
    ]}
  ]
}
